Where a SMILES comes first, the peptide text is derived from it. [ ]: non-standard residue; d: D form. The star is where a group is joined. X1 = OC[C@H]1O[C@@H](n2cc(C*)nn2)[C@H](O)[C@@H](O)[C@H]1O; Dmt = Cc1cc(O)cc(C)c1C[C@H](N)C(=O)O
What was measured:
Mus musculus [1] = assay: Antinociceptive activity in iv dosed C57Bl6 mouse assessed as tail flick latency after 5 to 180 mins by tail-flick assay; format: functional
In short: (§1)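 Intravenous dosing in C57Bl6 mice (23–25 g), with antinociception monitored up to 180 min by hot plate (supraspinal) or tail-flick (spinal) and expressed as %MPE. ED50 in mg/kg came from standard nonlinear regression of the log dose–response curve.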

Mu-type opioid receptor [2] = target: Mu-type opioid receptor (Cavia porcellus, UniProt P97266); assay: Agonist activity at mu opioid receptor in guinea pig ileum; format: tissue-based
In short: (§2)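 Binding used rat brain membrane preparations, with MOR labelled by [3H]DAMGO and DOR by [3H]DSLET and read as displacement. Functional MOR activity was measured in isolated guinea pig ileum and DOR activity in isolated mouse vas deferens. Values are means of 3–4 experiments.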

Mus musculus [3] = assay: Antinociceptive activity in C57Bl6 mouse assessed as time of peak effect of tail flick latency at 0.5 mg/kg, iv by tail-flick assay; format: functional
In short: (§3)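 C57Bl6 mice (23–25 g) were dosed intravenously at 0.5 mg/kg. Spinal antinociception was measured by tail-flick latency and expressed as %MPE. The response was tracked over time up to 180 min post-dose to find the time of peak effect.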

[4] = target: Delta-type opioid receptor (Mus musculus, UniProt P32300); assay: Agonist activity at delta opioid receptor in mouse vas deferens; in short: as §2
Plasma = assay: Drug degradation in human plasma up to 20 hrs; format: ADME, cell-free
Mus musculus [5] = assay: Antinociceptive activity in C57Bl6 mouse assessed as tail flick latency at 0.5 mg/kg, iv by tail-flick assay; format: functional, organism-based; design: dose 0.5 mg/kg; conditions: TDE = time-dependent effect; in short: as §3
Mus musculus [6] = assay: Antinociceptive activity in C57Bl6 mouse assessed as maximum possible effect of tail flick latency at 0.5 mg/kg, iv after 180 mins by tail-flick assay; format: functional; in short: as §3
[7] = target: Delta-type opioid receptor (Rattus norvegicus, UniProt P33533); assay: Displacement of [3H]DSLET from delta opioid receptor in rat brain membranes; format: cell membranes, Membrane; in short: as §2
Mus musculus [8] = assay: Antinociceptive activity in C57Bl6 mouse at 0.5 mg/kg, iv by hot plate test; format: functional, organism-based; design: dose 0.5 mg/kg; conditions: TDE = time-dependent effect
In short: (§4)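 C57Bl6 mice (23–25 g body weight) received a single intravenous dose of 0.5 mg/kg. Supraspinal antinociception was measured by hot plate and expressed as %MPE. Readings were followed over time up to 180 min after dosing to give the time course and the time of peak effect.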

Mu-type opioid receptor [9] = target: Mu-type opioid receptor (Rattus norvegicus, UniProt P33535); assay: Displacement of [3H]DAMGO from mu opioid receptor in rat brain membranes; format: cell membranes, Membrane; in short: as §2
Mus musculus [10] = assay: Antinociceptive activity in iv dosed C57Bl6 mouse after 5 to 180 mins by hot plate test; format: functional; in short: as §1
Mus musculus [11] = assay: Antinociceptive activity in C57Bl6 mouse assessed as maximum possible effect at 0.5 mg/kg, iv after 180 mins by hot plate test; format: functional; in short: as §4
[12] = Half life in rat brain homogenates; format: ADME, tissue-based; conditions: brain homogenate
[13] = Half life in human plasma; format: ADME, cell-free
Mus musculus [14] = assay: Antinociceptive activity in C57Bl6 mouse assessed as time of peak effect at 0.5 mg/kg, iv by hot plate test; format: functional; in short: as §4

Chain of Delta-type opioid receptor (Mus musculus, UniProt P32300) (P32300 whole entry): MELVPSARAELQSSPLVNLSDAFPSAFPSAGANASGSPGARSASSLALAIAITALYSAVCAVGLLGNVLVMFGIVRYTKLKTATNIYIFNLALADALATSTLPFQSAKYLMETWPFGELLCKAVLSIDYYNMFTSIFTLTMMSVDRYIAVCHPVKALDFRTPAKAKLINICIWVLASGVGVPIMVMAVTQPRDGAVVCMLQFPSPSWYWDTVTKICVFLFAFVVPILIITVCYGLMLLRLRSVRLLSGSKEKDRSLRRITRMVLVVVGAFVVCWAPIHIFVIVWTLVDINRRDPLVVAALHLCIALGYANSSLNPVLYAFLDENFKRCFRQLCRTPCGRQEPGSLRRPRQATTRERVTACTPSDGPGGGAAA
Chain of Mu-type opioid receptor (Rattus norvegicus, UniProt P33535) (P33535 whole entry): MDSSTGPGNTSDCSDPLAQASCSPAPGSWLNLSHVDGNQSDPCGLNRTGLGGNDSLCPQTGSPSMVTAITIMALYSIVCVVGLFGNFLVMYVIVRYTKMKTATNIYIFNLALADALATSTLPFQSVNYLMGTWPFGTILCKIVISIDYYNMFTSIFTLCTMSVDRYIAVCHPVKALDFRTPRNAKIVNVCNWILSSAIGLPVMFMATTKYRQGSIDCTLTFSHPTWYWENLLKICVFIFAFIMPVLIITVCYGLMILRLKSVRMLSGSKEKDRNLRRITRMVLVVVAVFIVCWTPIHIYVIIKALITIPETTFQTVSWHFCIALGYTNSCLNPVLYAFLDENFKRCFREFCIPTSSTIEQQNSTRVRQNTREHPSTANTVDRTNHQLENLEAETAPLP
Chain of Delta-type opioid receptor (Rattus norvegicus, UniProt P33533) (P33533 whole entry): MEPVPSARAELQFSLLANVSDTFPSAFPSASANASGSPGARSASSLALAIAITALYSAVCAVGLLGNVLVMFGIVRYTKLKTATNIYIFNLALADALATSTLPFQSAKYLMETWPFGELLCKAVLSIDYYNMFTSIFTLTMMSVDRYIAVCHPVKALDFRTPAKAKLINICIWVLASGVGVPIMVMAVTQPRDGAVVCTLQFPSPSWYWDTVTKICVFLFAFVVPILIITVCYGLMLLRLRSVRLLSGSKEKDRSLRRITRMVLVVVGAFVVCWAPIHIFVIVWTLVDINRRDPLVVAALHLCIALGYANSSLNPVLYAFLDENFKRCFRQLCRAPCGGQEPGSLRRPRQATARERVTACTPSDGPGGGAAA
Chain of Mu-type opioid receptor (Cavia porcellus, UniProt P97266) (P97266 whole entry): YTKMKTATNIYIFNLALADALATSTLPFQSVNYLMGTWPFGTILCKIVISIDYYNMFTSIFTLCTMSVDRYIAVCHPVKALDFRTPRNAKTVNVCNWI

SMILES	Activity (Mus musculus [1])	ED50 (Mus musculus [1]) [mg/kg]	IC50 (Mu-type opioid receptor [2]) [nM]	Time (Mus musculus [3]) [min]	IC50 [4] [nM]	Stability (Plasma)	Activity (Mus musculus [5])	MPE (Mus musculus [6]) [%]	Ki [7] [nM]	Activity (Mus musculus [8])	Ki (Mu-type opioid receptor [9]) [nM]	Activity (Mus musculus [10])	ED50 (Mus musculus [10]) [mg/kg]	MPE (Mus musculus [11]) [%]	half-life [12] [min]	half-life [13] [min]	Time (Mus musculus [14]) [min]
Cc1cc(O)cc(C)c1C[C@H](N)C(=O)N[C@H](CCCNC(=N)N)C(=O)N[C@@H](Cc1ccccc1)C(=O)N[C@@H](Cc1cn([C@@H]2O[C@H](CO)[C@@H](O)[C@H](O)[C@H]2O)nn1)C(N)=O	Dose-dependent effect	0.34	1.46	60	2.75	Stable	tde	40	11.9	tde	0.203	Dose-dependent effect	0.31	40	–	–	–
NCCCC[C@H](NC(=O)[C@H](Cc1ccccc1)NC(=O)[C@@H](CCCN=C(N)N)NC(=O)[C@@H](N)Cc1ccc(O)cc1)C(N)=O	–	–	254	–	–	–	–	–	–	–	–	–	–	–	–	–	–
Cc1cc(O)cc(C)c1C[C@H](N)C(=O)N1CCC[C@H]1C(=O)N[C@@H](Cc1ccccc1)C(=O)N[C@@H](Cc1ccccc1)C(N)=O	–	–	–	–	–	–	–	–	–	–	–	–	–	–	39.5	53	–
N=C(N)NCCC[C@@H](NC(=O)[C@@H](N)Cc1ccc(OCc2cn([C@@H]3O[C@H](CO)[C@H](O)[C@H](O)[C@H]3O)nn2)cc1)C(=O)N[C@@H](Cc1ccccc1)C(=O)N[C@@H](CCCCN)C(N)=O	–	–	1180	–	1990	–	–	–	> 5000	–	38.4	–	–	–	–	–	–
Cc1cc(O)cc(C)c1C[C@H](N)C(=O)N[C@H](CCCNC(=N)N)C(=O)N[C@@H](Cc1ccccc1)C(=O)N[C@@H](Cc1ccc(OCc2cn([C@@H]3O[C@H](CO)[C@H](O)[C@H](O)[C@H]3O)nn2)cc1)C(N)=O (H-[Dmt][dR]FY(X1)-NH2)	–	–	2.3	–	6	–	–	–	22.2	–	0.286	–	–	–	–	–	–
Cc1cc(O)cc(C)c1C[C@H](N)C(=O)N[C@H](CCCNC(=N)N)C(=O)N[C@@H](Cc1ccccc1)C(=O)N[C@@H](CCCCN)C(N)=O	Dose-dependent effect	0.17	–	60	–	–	tde	40	–	tde	–	Dose-dependent effect	0.25	40	–	–	–
Cc1cc(O)cc(C)c1C[C@H](N)C(=O)N[C@H](CCCNC(=N)N)C(=O)N[C@@H](Cc1ccccc1)C(=O)N[C@@H](Cc1cn([C@@H]2O[C@H](CO)[C@H](O)[C@H](O)[C@H]2O)nn1)C(N)=O	Dose-dependent effect	0.27	0.66	60	1.98	Stable	tde	40	15.6	tde	0.222	Dose-dependent effect	0.4	40	–	–	60
Cc1cc(O)cc(C)c1C[C@H](N)C(=O)N[C@H](CCCNC(=N)N)C(=O)N[C@@H](Cc1ccccc1)C(=O)N[C@@H](COCc1cn([C@@H]2O[C@H](CO)[C@H](O)[C@H](O)[C@H]2O)nn1)C(N)=O (H-[Dmt][dR]FS(X1)-NH2)	–	–	0.35	–	4.9	–	–	–	6.36	–	0.112	–	–	–	–	–	–

— ChEMBL document CHEMBL3259790, “In Vitro Membrane Permeation Studies and in Vivo Antinociception of Glycosylated Dmt(1)-DALDA Analogues” (ACS Med Chem Lett, 2014)
